# pIC50: −log10 of the molar value.
# Assays:
# MCF7 = assay: Cytotoxicity against human MCF7 cells after 72 hrs by MTT assay; type: functional, cell-based; details: MCF7, 72 h
# Procedure, shortened: (§1)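 MTT end-point assay. Cells were exposed to compound at 1×10^-4 to 1×10^-8 mol l⁻¹ final for 72 h. Seeding was 3×10^3 cells ml⁻¹ for A-549, MCF-7 and MDA-MB-231; 5×10^3 for HeLa; 1×10^4 for Jurkat and CCRF-CEM. Media were DMEM/10% FCS (A-549, MCF-7, MDA-MB-231) or RPMI-HEPES/10% FCS (others). Formazan was dissolved in SDS for 12 h and read at 540 nm against untreated control, in triplicate. IC50 was curve-fitted.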
# MDA-MB-231 = assay: Cytotoxicity against human MDA-MB-231 cells after 72 hrs by MTT assay; type: functional, cell-based; details: MDA-MB-231, 72 h; procedure, shortened: as §1
# Acanthamoeba lugdunensis = assay: Trophocidal activity against Acanthamoeba lugdunensis assessed as viability for 14 days by trypan blue exclusion assay; type: functional
# Procedure, shortened: (§2)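 Trophozoites were grown axenically in PYG medium and seeded at 2×10^5 cells ml⁻¹ (100 µl), then mixed with compound in PYG at 37 °C. APCs were tested at 25–800 µM (six levels) and QUATs at 7.25–100 µM (five levels). Viability was scored by trypan blue exclusion. Eradication was confirmed by transfer to fresh PYG with growth monitored for 14 days. MTC was the lowest concentration giving 100% eradication.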
# Jurkat = assay: Cytotoxicity against human Jurkat cells after 72 hrs by MTT assay; type: functional, cell-based; procedure, shortened: as §1
# HeLa = assay: Cytotoxicity against human HeLa cells after 72 hrs by MTT assay; type: functional, cell-based; procedure, shortened: as §1
# [1] = Toxicity in human erythrocytes assessed as hemolysis after 1 hr; type: cell-based, Erythrocyte
# Procedure, shortened: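 Citrated human blood erythrocytes were washed three times in Ca/Mg-free PBS (2000g, 10 min) and resuspended in glucose-containing phosphate buffer, pH 7.4. They were diluted 1:10 into compound-containing buffer to a final 6.7–6.8×10^7 cells ml⁻¹ and incubated 1 h at 37 °C with shaking. After centrifugation, supernatant absorbance at 542 nm was compared with fully lysed controls (CTAB).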
# Candida albicans = assay: Antifungal activity against Candida albicans CCM 8186 assessed as inhibition of colony formation after 24 hrs; type: functional
# Procedure, shortened: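 C. albicans came from 24-h Sabouraud agar cultures and was suspended at 5×10^5 cells ml⁻¹ in physiological solution pH 7.2, adjusted to A540 = 0.35. It was mixed with aqueous compound and double-concentrated Sabouraud medium and incubated 24 h at 37 °C. Each well was then subcultured on Sabouraud agar for 24 h at 37 °C. MFC was the lowest concentration giving no colonies.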
# A549 = assay: Cytotoxicity against human A549 cells after 72 hrs by MTT assay; type: functional, cell-based; details: A549, 72 h; procedure, shortened: as §1
# CCRF-CEM = assay: Cytotoxicity against human CCRF-CEM cells after 72 hrs by MTT assay; type: functional, cell-based; procedure, shortened: as §1
# Acanthamoeba polyphaga = assay: Trophocidal activity against Acanthamoeba polyphaga 5SU assessed as viability for 14 days by trypan blue exclusion assay; type: functional; procedure, shortened: as §2
# Acanthamoeba lenticulata = assay: Trophocidal activity against Acanthamoeba lenticulata 72/2 assessed as viability for 14 days by trypan blue exclusion assay; type: functional; procedure, shortened: as §2
# Acanthamoeba castellanii = assay: Trophocidal activity against Acanthamoeba castellanii 1BU assessed as viability for 14 days by trypan blue exclusion assay; type: functional; procedure, shortened: as §2
Molecule,pIC50 (MCF7),pIC50 (MDA-MB-231),MTC (Acanthamoeba lugdunensis),pIC50 (Jurkat),pIC50 (HeLa),EC50 at 1 hr [1],"MFC (Candida albicans; CCM 8186, 24 h)",pIC50 (A549),pIC50 (CCRF-CEM),MFC (Candida albicans),MTC (Acanthamoeba polyphaga),MTC (Acanthamoeba lenticulata),MTC (Acanthamoeba castellanii)
CCCCCCCCCCCCCCCC[N+]1(C)CCOCC1.[Br-],6.05,5.24,50 µM,5.45,5.25,45 µM,24 µM,6.06,5.38,–,–,–,–
CCCCCCCCCCCCCCCC[N+]1(C)CCCC1.[Br-],6.21,5.42,12.5 µM,6.09,5.64,35 µM,10 µM,6.28,5.87,–,–,–,–
CCCCCCCCCCCCCCCCOP(=O)([O-])OCC[N+]1(C)CCOCC1,4.65,4.94,200 µM,5.11,4.66,30 µM,8 µM,4.38,5.08,–,–,–,–
CCCCCCCCCCCCCCCC[N+](C)(CCC)CCC.[Br-],6.10,5.37,25 µM,6.07,5.77,30 µM,19 µM,6.12,5.71,–,–,–,–
CCCCCCCCCCCCCCCC[N+]1(C)CCCCCCC1.[Br-],6.03,5.39,12.5 µM,6.11,5.84,30 µM,9 µM,6.07,6.00,–,–,–,–
CCCCCCCCCCCCCCCCOP(=O)([O-])OCC[N+]1(C)CCCCC1,4.26,4.29,200 µM,4.85,4.24,25 µM,8 µM,< 4.00,4.95,–,–,–,–
CCCCCCCCCCCCCCCCOP(=O)([O-])OCC[N+]1(C)CCCCCCC1,4.27,4.34,50 µM,4.41,4.26,30 µM,8 µM,4.26,4.36,–,–,–,–
CCCCCCCCCCCCCCCCOP(=O)([O-])OCC[N+]1(C)CCCCCC1,4.29,4.30,50 µM,4.74,4.27,25 µM,8 µM,4.26,5.01,–,–,–,–
Cetyltrimethylammonium bromide,–,–,25 µM,–,–,–,–,–,–,21 µM,–,–,–
CCCCCCCCCCCCCCCC[N+](C)(CCCC)CCCC.[Br-],6.17,5.59,25 µM,6.12,6.05,25 µM,9 µM,6.19,6.04,–,–,–,–
CCCCCCCCCCCCCCCC[N+](C)(CC)CC.[Br-],6.19,5.31,25 µM,6.10,5.86,40 µM,10 µM,6.21,5.68,–,–,–,–
CCCCCCCCCCCCCCCCOP(=O)([O-])OCC[N+]1(C)CCCC1,4.41,4.42,200 µM,5.00,4.34,30 µM,8 µM,4.27,5.03,–,–,–,–
CCCCCCCCCCCCCCCC[N+]1(C)CCCCCC1.[Br-],6.14,5.55,12.5 µM,6.10,5.74,35 µM,9 µM,6.17,6.00,–,–,–,–
CCCCCCCCCCCCCCCCOP(=O)([O-])OCC[N+](C)(CCC)CCC,4.30,4.39,400 µM,4.54,4.26,30 µM,16 µM,4.26,4.72,–,–,–,–
CCCCCCCCCCCCCCCCOP(=O)([O-])OCC[N+](C)(CC)CC,4.27,4.46,200 µM,4.71,4.31,30 µM,4 µM,4.23,5.05,–,–,–,–
CCCCCCCCCCCCCCCCOP(=O)([O-])OCC[N+](C)(C)C [MILTEFOSINE],4.41,4.42,400 µM,5.00,4.38,30 µM,4 µM,4.35,4.87,–,31.25 µM,20 µM,31.25 µM
CCCCCCCCCCCCCCCC[N+]1(C)CCCCC1.[Br-],6.23,5.41,12.5 µM,6.14,5.83,35 µM,10 µM,6.20,6.04,–,–,–,–

# From ChEMBL document CHEMBL1155234, “Dialkylamino and nitrogen heterocyclic analogues of hexadecylphosphocholine and cetyltrimetylammonium bromide: effect of phosphate group and environment of the ammonium cation on their biological activity” (Eur J Med Chem, 2009)
